High-throughput results as filed in PubChem.
Sampled rows, rich in hits. Any-hit rate of the full collection: about 3.1%.
Apaf1 inhib = inhibitors of human Apaf-1 apoptosome; O14727; 330,000 tested, 0.71% active; AID 489030; reconstituted apoptosome caspase-3 activity, DEVD-Rh110 fluorescence; inhibition, % at 20 µM; active = inhibition of at least 40% at 20 µM;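 also: plate controls were DMSO wells for no effect and DEVD-CHO caspase inhibitor wells for full effect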
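Material: biochemical Apaf-1 apoptosome reconstitution. Medium: Hepes buffer, pH 7.5. Also added: cytochrome c activation, bis-DEVD rhodamine 110 substrate. Timing: 30 min compound preincubation, 50 min activation, room temperature. Measured by: rhodamine 110 fluorescence at Ex 480/Em 540 nm.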
UBC13 polyUb = inhibitors of human UBC13 polyubiquitin chain formation; P61088; TR-FRET; inhibition, % at 20 µM; 330,000 tested, 0.47% active; AID 485273; in the data active = inhibition above about 45%, passing the limit was not always enough
MEKK2 mut-MEK5 = signal of MEK5 binding to mutant human MEKK2 PB1 domain; bead flow cytometry, Alexa488-MEK5 binding to MEKK2 mutant; AID 1530; 290,000 tested, 0.35% active; percent response, % at 10 µM; in the data active = percent response above about 24%, passing the limit was not always enough
PREPL inh = inhibitors of human prolyl oligopeptidase-like enzyme PREPL; Q4J6C6; recombinant PREPL, fluorescence polarization activity-based probe; inhibition, % at 5.96 µM; 320,000 tested, 0.68% active; AID 2751; in the data active = inhibition above about 43%;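 also: 0% = enzyme with DMSO and 100% = wells lacking enzyme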
MEKK2 WT-MEK5 = raises or lowers MEK5 binding to wildtype human MEKK2 PB1 domain; AID 1531; bead flow cytometry, Alexa488-MEK5 binding to MEKK2 WT; actives lie on both sides; Q9Y2U5; 290,000 tested, 1.1% active; binding response (% of control), % at 10 µM; in the data active = binding response below about 67% or above about 130%
MEKK3 PB1 HTS = modulators (inhibitors or enhancers) of MEK5 binding to human MEKK3 PB1 domain. Q99759. bead-based flow cytometry, Alexa488-MEK5 binding to MEKK3; actives lie on both sides; 0 = blocked by unlabeled MEK5, 100 = vehicle. binding response (% of control), % at 10 µM. 290,000 tested, 1.4% active. AID 1529;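 active = binding response more than 3 SD above or below the average of its plate-row segment, actives on both sides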;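 also: Alexa488 bead fluorescence after subtracting the streptavidin-only scavenger bead signal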
Target sequence (Q99759 whole entry, looked up, the tested form may be a part): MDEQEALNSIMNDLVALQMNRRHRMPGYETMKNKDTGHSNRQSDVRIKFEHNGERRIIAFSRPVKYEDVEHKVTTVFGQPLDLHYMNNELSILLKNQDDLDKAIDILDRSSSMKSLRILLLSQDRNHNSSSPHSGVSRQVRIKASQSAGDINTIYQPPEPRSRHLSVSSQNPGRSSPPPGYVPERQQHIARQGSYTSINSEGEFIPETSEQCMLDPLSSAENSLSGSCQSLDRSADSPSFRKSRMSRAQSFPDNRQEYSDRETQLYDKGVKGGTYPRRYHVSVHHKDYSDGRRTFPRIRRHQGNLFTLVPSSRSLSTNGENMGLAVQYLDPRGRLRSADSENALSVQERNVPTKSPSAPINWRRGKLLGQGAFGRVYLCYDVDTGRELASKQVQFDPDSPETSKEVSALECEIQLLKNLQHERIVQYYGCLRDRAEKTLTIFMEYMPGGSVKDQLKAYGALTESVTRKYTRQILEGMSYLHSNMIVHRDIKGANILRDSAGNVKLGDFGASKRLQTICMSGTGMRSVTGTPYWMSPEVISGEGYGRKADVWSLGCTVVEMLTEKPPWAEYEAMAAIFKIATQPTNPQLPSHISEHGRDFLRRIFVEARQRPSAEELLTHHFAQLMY
Apaf-1 inh conf2 = confirmation of Apaf-1 inhibitors; 1,800 tested, 25% active; reconstituted apoptosome, caspase-3 DEVD-Rh110 fluorescence; AID 504614; shares compounds with Apaf1 inhib; inhibition, % at 20 µM;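 active = mean inhibition of at least 40% at 20 µM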;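 also: plate controls were DMSO wells for no effect and DEVD-CHO caspase inhibitor control wells for full effect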
Rh110 quench = counter-screen for Apaf-1 inhibitors: fluorescence interference. shares compounds with Apaf1 inhib. Rh110 fluorescence interference, quenched caspase reaction. activation (fluorescence interference), % at 20 µM. 1,800 tested, under 10 active. AID 504615;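 active = signal rise of 40% or more at 20 µM, treated as a fluorescence artifact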
Apaf1 inh interf = shows fluorescence interference in the Apaf-1 inhibitor assay format; fluorescence interference counterscreen, Apaf-1 assay format; shares compounds with Apaf1 inhib; IC50, µM; 460 tested, under 10 active; call rule not given here
* hit, by the source's call; . = not tested or not shown; ! = repeats disagree; [ ] = dose if it differs, or a comment.

SMILES | Apaf1 inhib | UBC13 polyUb | MEKK2 mut-MEK5 | PREPL inh | MEKK2 WT-MEK5 | MEKK3 PB1 HTS | Apaf-1 inh conf2 | Rh110 quench | others
COc1ccc(CCNC(=O)C(=O)c2c(C)[nH]c3ccccc23)cc1 | -13.4 | -2.0 | 1.0 | -2.7 | 101.0 | 102.0 | . | .
CCOC(=O)C1=C(COC(=O)c2ccc(C)c(S(=O)(=O)N3CCOCC3)c2)NC(=O)NC1C (centres undefined) | 2.8 | 2.2 | . | . | . | . | . | .
Cc1cccc(NC(=O)NCc2ccc3c(c2)cc(C)n3C)c1 | 54.0* | 17.6 | 9.0 | 14.9 | 96.0 | 101.0 | -1.6 | -2.3
CC(C)Cn1c(N)c(C(=O)COC(=O)c2cccn2C)c(=O)n(C)c1=O | -6.3 | 11.5 | . | 3.9 | . | . | . | .
CCN(CC)C(=O)[C@H]1CC(CC(=O)NCCCN(C)C)C(=O)N2CCc3c([nH]c4ccccc34)[C@]12C (some centres undefined) | 43.9* | 12.4 | . | 13.8 | . | . | 9.7 | -0.5
Cn1c(=NC(=O)CS(=O)(=O)c2ccccc2)sc2ccccc21 | -0.5 | 0.3 | . | -14.8 | . | . | . | .
O=C1C(NS(=O)(=O)c2ccc(Cl)cc2)=C(N2CCCCC2)C(=O)c2ccccc21 | 71.8* | -57.6 | -7.0 | 17.6 | 94.0 | 98.0 | 41.5* | 6.6 | Apaf1 inh interf=>100
Cc1ccc(C(=O)NCC(=O)OCC(=O)Nc2ccc3[nH]c(=O)[nH]c3c2)cc1 | -4.2 | -1.6 | . | 8.8 | . | . | . | .
Cc1ccc(NC(=O)CN2C(=O)S/C(=C/c3ccc(-c4cc(C(=O)O)ccc4C)o3)C2=O)cc1C | 41.6* | -20.6 | -5.0 | -3.8 | 83.0 | 96.0 | 38.4 | 9.7
CN1CCN(c2ccc(NC(=O)COc3ccccc3)cc2Cl)CC1 | 49.5* | 2.6 | 2.0 | . | 108.0 | 100.0 | 15.1 | 6.3
O=C(c1ccc(Cn2c(=O)[nH]c3ccccc3c2=O)cc1)N1CCN(c2ccc(Cl)cc2)CC1 | 41.4* | -8.0 | 0.0 | -100.7 | 94.0 | 105.0 | 14.4 | 4.3
COc1ccc(NS(=O)(=O)c2ccc(C)c(C(=O)N3CC(C)OC(C)C3)c2)cc1 (centres undefined) | 8.9 | -8.3 | . | -5.7 | . | . | . | .
O=C(CC1Nc2cccc3cccc(c23)NC1=O)Nc1ccc(F)cc1 (centres undefined) | 95.6* | -52.2 | -1.0 | 33.3 | 100.0 | 100.0 | 19.6 | 7.1
CCOC(=O)C[C@H]1c2ccccc2S(=O)(=O)N1c1cccc(OC)c1 | 3.9 | -5.4 | 2.0 | 4.3 | 101.0 | 100.0 | . | .
CC(C)=CCC1=C(OCC(=O)O)C(=O)c2ccccc2C1=O | 95.3* | -86.6 | 5.0 | 13.0 | 111.0 | 111.0 | 88.2* | -8.3 | Apaf1 inh interf=>100
Cc1noc(C)c1COC(=O)c1csc2c1CCCC2 | 6.0 | 10.3 | . | . | . | . | . | .
CCOc1cc(/C=C2\C(=O)N(CCC#N)N=C2C)ccc1OCC(N)=O | 57.8* | -31.5 | -5.0 | 25.0 | 97.0 | 99.0 | 3.6 | -9.5
CCN(CC)S(=O)(=O)c1cc(C(=O)O)c(Cl)cc1Cl | 2.6 | 1.6 | 3.0 | 2.7 | 105.0 | 105.0 | . | .
CCN(CC)C(=O)[C@H]1C[C@H](CC(=O)NCc2cccc(C(F)(F)F)c2)C(=O)N2CCc3c([nH]c4ccc(Cl)cc34)[C@]12C | 46.4* | . | . | . | . | . | 29.4 | 17.4
CCCCCCCCCn1c2c(c(=N)c3c1CCC3)CCC2 | 49.7* | 30.9 | 4.0 | 34.6 | 119.0 | 96.0 | 17.5 | 9.5
CCN1CCN(C2=C(NS(=O)(=O)c3ccccc3)C(=O)c3ccccc3C2=O)CC1 | 82.5* | -116.8 | 1.0 | 7.3 | 106.0 | 101.0 | 41.8* | 6.7 | Apaf1 inh interf=>100
Cc1cccc(C(=O)NCC(=O)N2CCN(S(=O)(=O)c3ccc4c(c3)OCCO4)CC2)c1 | 3.5 | -13.0 | . | 9.7 | . | . | . | .
Cc1cc2cc(CNC(=O)Nc3cccc(Cl)c3)ccc2n1C | 48.7* | -4.6 | 11.0 | 13.8 | 115.0 | 116.0 | 12.2 | 1.6
COc1ccc(C(=O)/C=C/C(=O)N(CC(=O)NC2CCCCC2)CC2CCCO2)c(O)c1 (centres undefined) | 49.3* | 9.2 | -3.0 | 3.5 | 95.0 | 90.0 | 10.1 | 7.7
